Source: ChEMBL document CHEMBL4706590, “Design and characterization of cereblon-mediated androgen receptor proteolysis-targeting chimeras” (Eur J Med Chem, 2020)
Calls of active or inactive are those of the source. The calls are words filed in the database; no cut-off is given here.

Assays:
[1] = target: T1, Protein cereblon/Androgen receptor (Homo sapiens, UniProt P10275+Q96SW2); experiment: Protac activity at CRBN/AR in human LNCaP cells assessed as AR degradation at 0.1 to 10 uM Western blotting analysis relative to control; assay type: cell-based; conditions: dose 0.1-10 µM
How it was run: (§1)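 LNCaP (IMDM) or 22RV1 (RPMI 1640) cells with 10% FBS at 37 °C, 5% CO2, treated with DMSO vehicle as control. Cells lysed in RIPA buffer (50 mM Tris-HCl pH 7.5, 150 mM NaCl, 1% Triton X-100, 0.1% SDS, 0.5% deoxycholate, protease inhibitors). Protein quantified by Bradford assay. Immunoblotted for AR with tubulin as loading control, HRP chemiluminescence detection.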
Target sequence in this assay (P10275 whole entry, looked up): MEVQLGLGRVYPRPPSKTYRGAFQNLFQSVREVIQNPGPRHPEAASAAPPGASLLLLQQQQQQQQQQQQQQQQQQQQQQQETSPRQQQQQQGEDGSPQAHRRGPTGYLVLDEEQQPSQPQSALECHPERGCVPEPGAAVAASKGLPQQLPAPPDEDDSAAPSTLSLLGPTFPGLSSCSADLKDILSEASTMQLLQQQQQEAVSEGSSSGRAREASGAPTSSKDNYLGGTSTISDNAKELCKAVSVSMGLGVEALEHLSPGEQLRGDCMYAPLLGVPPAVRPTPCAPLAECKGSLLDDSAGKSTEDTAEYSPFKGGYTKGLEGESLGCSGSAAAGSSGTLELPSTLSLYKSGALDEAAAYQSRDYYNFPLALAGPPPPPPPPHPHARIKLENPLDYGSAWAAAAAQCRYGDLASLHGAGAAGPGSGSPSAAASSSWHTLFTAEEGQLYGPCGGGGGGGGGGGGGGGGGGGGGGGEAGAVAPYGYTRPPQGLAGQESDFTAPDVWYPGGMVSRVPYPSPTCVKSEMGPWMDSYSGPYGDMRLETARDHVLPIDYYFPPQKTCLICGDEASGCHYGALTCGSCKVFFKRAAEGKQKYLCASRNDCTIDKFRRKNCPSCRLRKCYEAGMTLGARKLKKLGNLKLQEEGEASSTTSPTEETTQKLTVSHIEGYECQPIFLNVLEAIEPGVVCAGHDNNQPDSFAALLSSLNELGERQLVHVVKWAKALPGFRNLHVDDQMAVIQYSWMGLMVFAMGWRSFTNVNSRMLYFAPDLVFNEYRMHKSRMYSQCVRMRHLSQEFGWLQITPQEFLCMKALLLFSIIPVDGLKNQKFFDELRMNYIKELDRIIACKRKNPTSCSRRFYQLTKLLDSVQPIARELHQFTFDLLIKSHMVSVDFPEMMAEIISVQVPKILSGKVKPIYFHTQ
Target sequence in this assay (Q96SW2 whole entry, looked up): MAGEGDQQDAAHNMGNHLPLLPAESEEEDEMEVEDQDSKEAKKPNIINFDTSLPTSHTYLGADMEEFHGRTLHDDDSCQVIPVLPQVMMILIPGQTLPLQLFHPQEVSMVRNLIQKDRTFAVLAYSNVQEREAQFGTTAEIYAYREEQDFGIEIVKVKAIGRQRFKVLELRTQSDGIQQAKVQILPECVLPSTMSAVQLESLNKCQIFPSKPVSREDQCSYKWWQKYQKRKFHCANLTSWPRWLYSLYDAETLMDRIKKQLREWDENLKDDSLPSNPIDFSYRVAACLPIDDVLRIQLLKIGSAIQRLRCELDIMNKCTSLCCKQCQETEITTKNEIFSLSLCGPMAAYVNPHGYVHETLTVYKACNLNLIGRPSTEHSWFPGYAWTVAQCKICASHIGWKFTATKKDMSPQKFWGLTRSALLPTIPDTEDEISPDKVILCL

[2] = Cmax in ICR mouse at 30 mg/kg, po by LC-MS/MS analysis; assay type: ADME, organism-based; parameters: route oral, dose 30 mg/kg; conditions: in vivo
How it was run: (§2)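 Male ICR mice, 7 weeks old. Single dose of 5 mg/kg IV or IP in 5% DMSO, 52% PEG400, 3% Tween 80 in water, or 30 mg/kg PO in 20% PEG400 and 3% Tween 80 in water. Retro-orbital blood sampled over time. Plasma protein-precipitated with acetonitrile (1:10) and analysed by LC-MS/MS. Parameters from noncompartmental analysis of mean data, n = 3.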

[3] = target: T1, Protein cereblon/Androgen receptor; experiment: Protac activity at CRBN/AR in human LNCaP cells assessed as AR degradation at 10 uM by Western blotting analysis relative to control; assay type: cell-based; how it was run: as §1
Target sequence in this assay (P10275 whole entry, looked up): as the sequence (P10275 whole entry, looked up) above
Target sequence in this assay (Q96SW2 whole entry, looked up): as the sequence (Q96SW2 whole entry, looked up) above

[4] = target: T1, Protein cereblon/Androgen receptor; experiment: Protac activity at CRBN/AR in human LNCaP cells assessed as AR degradation at 0.1 uM by western blotting analysis relative to control; assay type: cell-based; how it was run: as §1
Target sequence in this assay (P10275 whole entry, looked up): as the sequence (P10275 whole entry, looked up) above
Target sequence in this assay (Q96SW2 whole entry, looked up): as the sequence (Q96SW2 whole entry, looked up) above

[5] = Half life in ICR mouse at 30 mg/kg, po by LC-MS/MS analysis; assay type: ADME, organism-based; conditions: in vivo; for t1/2: 30 mg/kg; how it was run: as §2
[6] = target: T1, Protein cereblon/Androgen receptor; experiment: Protac activity at CRBN/AR in human LNCaP cells assessed as AR degradation at 1 uM by Western blotting analysis relative to control; assay type: cell-based; how it was run: as §1
Target sequence in this assay (P10275 whole entry, looked up): as the sequence (P10275 whole entry, looked up) above
Target sequence in this assay (Q96SW2 whole entry, looked up): as the sequence (Q96SW2 whole entry, looked up) above

[7] = AUCt in ICR mouse at 5 mg/kg, iv by LC-MS/MS analysis; assay type: ADME, organism-based; parameters: dose 5 mg/kg; conditions: in vivo; how it was run: as §2
[8] = AUCt in ICR mouse at 30 mg/kg, po by LC-MS/MS analysis; assay type: ADME, organism-based; parameters: dose 30 mg/kg; conditions: in vivo; for AUC(0-t): ICR; how it was run: as §2
[9] = Half life in ICR mouse at 5 mg/kg, ip by LC-MS/MS analysis; assay type: ADME, organism-based; conditions: in vivo; how it was run: as §2
[10] = Cmax in ICR mouse at 5 mg/kg, ip by LC-MS/MS analysis; assay type: ADME, organism-based; parameters: route intraperitoneal, dose 5 mg/kg; conditions: in vivo; how it was run: as §2
[11] = Half life in ICR mouse at 5 mg/kg, iv by LC-MS/MS analysis; assay type: ADME, organism-based; conditions: in vivo; how it was run: as §2
[12] = Tmax in ICR mouse at 30 mg/kg, po by LC-MS/MS analysis; assay type: ADME, organism-based; conditions: in vivo; how it was run: as §2
VCaP [13] = experiment: Antiproliferative activity against human VCaP cells assessed as reduction in cell viability after 6 days by CellTiter-Glo assay; assay type: functional; conditions: 144 h, time 6 day
How it was run: (§3)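 LNCaP seeded at 1.5 × 10³ and VCaP at 4 × 10³ cells per well in 96-well plates. Cells grown in IMDM with 10% FBS and antibiotic-antimycotic at 37 °C, 5% CO2, with DMSO as vehicle. IC50 from nonlinear regression of log(inhibitor) versus response.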

[14] = Tmax in ICR mouse at 5 mg/kg, ip by LC-MS/MS analysis; assay type: ADME, organism-based; conditions: in vivo; how it was run: as §2
[15] = AUCt in ICR mouse at 5 mg/kg, ip by LC-MS/MS analysis; assay type: ADME, organism-based; parameters: dose 5 mg/kg; conditions: in vivo; how it was run: as §2
LNCaP = experiment: Antiproliferative activity against human LNCaP cells assessed as reduction in cell viability after 6 days by CellTiter-Glo assay; assay type: functional; conditions: 144 h, time 6 day; how it was run: as §3
[16] = Metabolic stability in mouse liver microsomes assessed as compound remaining at 1 uM after 30 mins in presence of NADPH-regenerating system; assay type: ADME, Microsome; conditions: read-out: Stabilty
How it was run: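 Mouse liver microsomes at 0.5 mg protein/mL in 100 mM PBS, pH 7.4. Reaction started with NADPH-regenerating solution (1.3 mM NADP+, 3.3 mM glucose-6-phosphate, 0.4 U/mL G6PDH, 3.3 mM MgCl2). Incubated 30 min at 37 °C, stopped with ice-cold acetonitrile, centrifuged. Percent remaining reported as mean ± SD, n = 3.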

[17] = target: T1, Protein cereblon/Androgen receptor; experiment: Protac activity at CRBN/AR in human LNCaP cells assessed as AR degradation at 1 uM after 4 hrs by Western blotting analysis relative to control; assay type: cell-based; how it was run: as §1
Target sequence in this assay (P10275 whole entry, looked up): as the sequence (P10275 whole entry, looked up) above
Target sequence in this assay (Q96SW2 whole entry, looked up): as the sequence (Q96SW2 whole entry, looked up) above

[18] = target: T1, Protein cereblon/Androgen receptor; experiment: Protac activity at CRBN/AR in human 22RV1 cells assessed as maximum degradation of AR at 1 uM by Western blotting analysis relative to control; assay type: cell-based; how it was run: as §1
Target sequence in this assay (P10275 whole entry, looked up): as the sequence (P10275 whole entry, looked up) above
Target sequence in this assay (Q96SW2 whole entry, looked up): as the sequence (Q96SW2 whole entry, looked up) above

[19] = target: T1, Protein cereblon/Androgen receptor; experiment: Protac activity at CRBN/AR in human LNCaP cells assessed as AR degradation after 24 hrs by Western blotting analysis; assay type: cell-based; how it was run: as §1
Target sequence in this assay (P10275 whole entry): as the sequence (P10275 whole entry, looked up) above
Target sequence in this assay (Q96SW2 whole entry): as the sequence (Q96SW2 whole entry, looked up) above

[20] = target: T1, Protein cereblon/Androgen receptor; experiment: Protac activity at CRBN/AR in human 22RV1 cells assessed as maximum degradation of AR-V7 splice variant at 10 uM by Western blotting analysis relative to control; assay type: cell-based; how it was run: as §1
[21] = target: T1, Protein cereblon/Androgen receptor; experiment: Protac activity at CRBN/AR in human LNCaP cells assessed as AR degradation at 1 uM pretreated with protease inhibitor bortezomib by Western blotting analysis; assay type: cell-based; how it was run: as §1
[22] = target: T1, Protein cereblon/Androgen receptor; experiment: Protac activity at CRBN/AR in human LNCaP cells assessed as AR degradation at 1 uM pretreated with neddylation inhibitor MLN4924 by Western blotting analysis; assay type: cell-based; how it was run: as §1
[23] = target: T1, Protein cereblon/Androgen receptor; experiment: Protac activity at CRBN/AR in human LNCaP cells assessed as maximum degradation of AR by Western blotting analysis relative to control; assay type: cell-based; conditions: time 24.0 hrs; how it was run: as §1
[24] = Toxicity in SCID mouse xenografted with human VCaP cells assessed as loss of body weight at 30 mg/kg, ip administered once daily for 10 days and measured every 1 to 3 days post treatment; assay type: organism-based; conditions: in vivo, 240 h, time 10 day
How it was run: (§4)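 Male SCID mice (C.B-17/IcrCrj-scid) implanted subcutaneously in the right flank with 1.5×10⁷ VCaP cells mixed 1:1 with Matrigel. At about 130 mm³, mice dosed IP once daily for 10 days, vehicle 20% PEG400 + 3% Tween 80 in PBS. Tumours measured by caliper, volume = length × width² × 0.5. Body weight tracked alongside; Mann-Whitney U test, α = 0.01.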

VCaP [25] = experiment: Antitumor activity against human VCaP cells xenografted in SCID mouse assessed as reduction in tumor growth at 30 mg/kg, ip administered once daily for 10 days and measured every 1 to 3 days post treatment by caliper method; assay type: functional, organism-based; conditions: time 10.0 day; how it was run: as §4

| SMILES | Cmax [2] [ng/mL] | Activity [3] [%] | Activity [4] [%] | t1/2 [5] [h] | Activity [6] [%] | AUC(0-t) [7] [ng·h/mL] | AUCt [8] [ng·h/mL] | t1/2 [9] [h] | Cmax [10] [ng/mL] | half-life [11] [h] | Tmax ([12]; 30 mg/kg) [h] | CC50 (VCaP [13]) [nM] | Tmax [14] [h] | AUCt [15] [ng·h/mL] | CC50 (LNCaP) [nM] | remaining at 0.5 h, 1 µM [16] [%] | Cmax ([2]; ICR, read-out: Cmax) [ng/mL] | AUC(0-t) [8] [ng·h/mL] | Tmax ([12]; ICR, read-out: Tmax) [h] | further results |
| --- | --- | --- | --- | --- | --- | --- | --- | --- | --- | --- | --- | --- | --- | --- | --- | --- | --- | --- | --- | --- |
| CN1C(=O)CCC(n2nnc3ccc(N4CCC(C(=O)N5CCC6(CC5)CC(N5CCN(c7ccc(C(=O)N[C@H]8C(C)(C)[C@H](Oc9ccc(C#N)c(Cl)c9)C8(C)C)cc7)CC5)C6)CC4)cc3c2=O)C1=O (stereo partly drawn) |  |  |  |  |  |  |  |  |  |  |  |  |  |  |  |  |  |  |  | Activity [1]: inactive |
| CC1(C)[C@H](NC(=O)c2ccc(N3CCN(CC4CCN(C(=O)C5CN(c6ccc7nnn(C8CCC(=O)NC8=O)c(=O)c7c6)C5)CC4)CC3)cc2)C(C)(C)[C@H]1Oc1ccc(C#N)c(Cl)c1 (stereo partly drawn) | 50 | 83 | 96 | 26.7 | 96 | 24100 | 440 | 4.82 | 5540 | 4.48 | 0.67 | 38 | 2 | 24200 | 89 | 92.8 |  |  |  |  |
| CC1(C)[C@H](NC(=O)c2ccc(N3CCN(CCOC4CCN(C(=O)C5CN(c6ccc7nnn(C8CCC(=O)NC8=O)c(=O)c7c6)C5)CC4)CC3)cc2)C(C)(C)[C@H]1Oc1ccc(C#N)c(Cl)c1 (stereo partly drawn) | 20 | 90 | 82 | 19.7 | 86 | 4490 | 150 | 4.24 | 2010 | 4.35 | 0.7 | 57 | 1.67 | 7490 | 762 | 92.6 |  |  |  |  |
| CC1(C)[C@H](NC(=O)c2ccc(N3CCN(C4CC5(CCN(C(=O)C6CCN(c7ccc8nnn(C9CCC(=O)NC9=O)c(=O)c8c7)CC6)CC5)C4)CC3)cc2)C(C)(C)[C@H]1Oc1ccc(C#N)c(Cl)c1 (stereo partly drawn) |  | 95 | 85 |  | 93 | 20700 |  | 4.41 | 2780 | 8.28 |  | 44 | 0.03 | 1720 | 98 | 96 | 110 | 530 | 4 | Activity [17]: 80%; Activity [18]: 85%; DC50 [19]: 12.5 nM; Activity [20]: 34%; Activity [21]: inactive; Activity [22]: inactive; Activity [23]: 93%; Activity [24]: Non-Toxic; Activity (VCaP [25]): Active |
| CC1(C)[C@H](NC(=O)c2ccc(N3CCN(CCOC4CCN(c5ccc6nnn(C7CCC(=O)NC7=O)c(=O)c6c5)CC4)CC3)cc2)C(C)(C)[C@H]1Oc1ccc(C#N)c(Cl)c1 (stereo partly drawn) |  | 87 | 86 |  | 89 | 14300 |  | 4.51 | 1780 | 4.68 |  | 22 | 2 | 10700 | 523 | 86.8 | 280 | 2840 | 2 | half-life ([5]; ICR): 5.58 h |
